Experimental data from ChEMBL document CHEMBL1151448, “Comparative antianaerobic activities of doripenem determined by MIC and time-kill analysis” (2008).
Converted amounts (≈) assume the structure as drawn.

Assays:
Format in all cases: functional
[1] = tested on: Bacteroides fragilis; assay: Antimicrobial activity against beta lactamase-positive Bacteroides fragilis isolated from intra-abdominal infection and pelvic inflammatory disease patients after 48 hrs by agar dilution method
Procedure, shortened: (§1)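 CLSI agar dilution on brucella blood agar supplemented with laked sheep blood, hemin and vitamin K. Inocula of about 1 × 10^5 CFU/spot were applied by Steers replicator, and plates were incubated 48 h at 35°C in an anaerobic glove box. MIC was the concentration giving marked growth reduction versus the anaerobic control plate. QC strains were included each run, and β-lactamase was detected by Cefinase disk.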

[2] = tested on: Bacteroides thetaiotaomicron; assay: Antimicrobial activity against beta lactamase-positive Bacteroides thetaiotaomicron isolated from intra-abdominal infection and pelvic inflammatory disease patients after 48 hrs by agar dilution method; procedure, shortened: as §1
[3] = tested on: Bacteroides fragilis; assay: Antimicrobial activity against beta lactamase-positive Bacteroides fragilis isolated from intra-abdominal infection and pelvic inflammatory disease patients after 48 hrs by time kill analysis
Procedure, shortened: (§2)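 The MIC was read by inspecting macrodilution time-kill tubes. Vials held prereduced brucella broth with 5% laked horse blood cells, hemin 5 μg/ml and vitamin K1 1 μg/ml. Final inoculum was 10^6–10^7 CFU/ml, prepared inside the anaerobe chamber. Vials were incubated 48 h at 35°C in a shaking water bath.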

[4] = tested on: Prevotella intermedia; assay: Antimicrobial activity against beta lactamase-positive Prevotella intermedia isolated from intra-abdominal infection and pelvic inflammatory disease patients after 48 hrs by time kill analysis; procedure, shortened: as §2
[5] = tested on: Finegoldia magna; assay: Antimicrobial activity against beta lactamase-positive Finegoldia magna isolated from intra-abdominal infection and pelvic inflammatory disease patients after 48 hrs by time kill analysis; procedure, shortened: as §2
[6] = tested on: Clostridium perfringens; assay: Antimicrobial activity against Clostridium perfringens isolated from intra-abdominal infection and pelvic inflammatory disease patients after 48 hrs by time kill analysis
Procedure, shortened: (§3)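 Macrodilution in prereduced brucella broth with 5% laked horse blood cells, 5 μg/ml hemin and 1 μg/ml vitamin K1. Final inoculum 10^6 to 10^7 CFU/ml, prepared inside the anaerobe chamber. Vials incubated 48 h at 35°C in a shaking water bath. MIC read by inspecting the time-kill tubes, alongside an antibiotic-free growth control.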

[7] = tested on: Clostridioides difficile; assay: Antimicrobial activity against Clostridium difficile isolated from intra-abdominal infection and pelvic inflammatory disease patients after 48 hrs by time kill analysis; procedure, shortened: as §3
[8] = tested on: Bacteroides ovatus; assay: Antimicrobial activity against beta lactamase-positive Bacteroides ovatus isolated from intra-abdominal infection and pelvic inflammatory disease patients after 48 hrs by agar dilution method; procedure, shortened: as §1
[9] = tested on: Phocaeicola vulgatus; assay: Antimicrobial activity against beta lactamase-positive Bacteroides vulgatus isolated from intra-abdominal infection and pelvic inflammatory disease patients after 48 hrs by agar dilution method; procedure, shortened: as §1
[10] = tested on: Parabacteroides distasonis; assay: Antimicrobial activity against beta lactamase-positive Bacteroides distasonis isolated from intra-abdominal infection and pelvic inflammatory disease patients after 48 hrs by agar dilution method; procedure, shortened: as §1
[11] = tested on: Prevotella bivia; assay: Antimicrobial activity against beta lactamase-positive Prevotella bivia isolated from intra-abdominal infection and pelvic inflammatory disease patients after 48 hrs by agar dilution method; procedure, shortened: as §1
[12] = tested on: Prevotella disiens; assay: Antimicrobial activity against beta lactamase-positive Prevotella disiens isolated from intra-abdominal infection and pelvic inflammatory disease patients after 48 hrs by agar dilution method; procedure, shortened: as §1
[13] = tested on: Prevotella intermedia; assay: Antimicrobial activity against beta lactamase-positive Prevotella intermedia isolated from intra-abdominal infection and pelvic inflammatory disease patients after 48 hrs by agar dilution method; procedure, shortened: as §1
[14] = tested on: Prevotella nigrescens; assay: Antimicrobial activity against beta lactamase-positive Prevotella nigrescens isolated from intra-abdominal infection and pelvic inflammatory disease patients after 48 hrs by agar dilution method; procedure, shortened: as §1
[15] = tested on: Prevotella melaninogenica; assay: Antimicrobial activity against beta lactamase-positive Prevotella melaninogenica isolated from intra-abdominal infection and pelvic inflammatory disease patients after 48 hrs by agar dilution method; procedure, shortened: as §1
[16] = tested on: Prevotella denticola; assay: Antimicrobial activity against beta lactamase-positive Prevotella denticola isolated from intra-abdominal infection and pelvic inflammatory disease patients after 48 hrs by agar dilution method; procedure, shortened: as §1
[17] = tested on: Prevotella corporis; assay: Antimicrobial activity against beta lactamase-positive Prevotella corporis isolated from intra-abdominal infection and pelvic inflammatory disease patients after 48 hrs by agar dilution method; procedure, shortened: as §1
[18] = tested on: Prevotella buccae; assay: Antimicrobial activity against beta lactamase-positive Prevotella buccae isolated from intra-abdominal infection and pelvic inflammatory disease patients after 48 hrs by agar dilution method; details: Segatella buccae; procedure, shortened: as §1
[19] = tested on: Porphyromonas asaccharolytica; assay: Antimicrobial activity against Porphyromonas asaccharolyticus isolated from intra-abdominal infection and pelvic inflammatory disease patients after 48 hrs by agar dilution method; procedure, shortened: as §1
[20] = tested on: Porphyromonas gingivalis; assay: Antimicrobial activity against Porphyromonas gingivalis isolated from intra-abdominal infection and pelvic inflammatory disease patients after 48 hrs by agar dilution method; procedure, shortened: as §1
[21] = tested on: Porphyromonas levii; assay: Antimicrobial activity against Porphyromonas levii isolated from intra-abdominal infection and pelvic inflammatory disease patients after 48 hrs by agar dilution method; procedure, shortened: as §1
[22] = tested on: Fusobacterium nucleatum; assay: Antimicrobial activity against beta lactamase-positive Fusobacterium nucleatum isolated from intra-abdominal infection and pelvic inflammatory disease patients after 48 hrs by agar dilution method; procedure, shortened: as §1
[23] = tested on: Fusobacterium necrophorum; assay: Antimicrobial activity against Fusobacterium necrophorum isolated from intra-abdominal infection and pelvic inflammatory disease patients after 48 hrs by agar dilution method; procedure, shortened: as §1
[24] = tested on: Fusobacterium varium; assay: Antimicrobial activity against Fusobacterium varium isolated from intra-abdominal infection and pelvic inflammatory disease patients after 48 hrs by agar dilution method; procedure, shortened: as §1
[25] = tested on: Fusobacterium mortiferum; assay: Antimicrobial activity against beta lactamase-positive Fusobacterium mortiferum isolated from intra-abdominal infection and pelvic inflammatory disease patients after 48 hrs by agar dilution method; procedure, shortened: as §1
[26] = tested on: Finegoldia magna; assay: Antimicrobial activity against Finegoldia magna isolated from intra-abdominal infection and pelvic inflammatory disease patients after 48 hrs by agar dilution method; procedure, shortened: as §1
[27] = tested on: Parvimonas micra; assay: Antimicrobial activity against Micromonas micros isolated from intra-abdominal infection and pelvic inflammatory disease patients after 48 hrs by agar dilution method; procedure, shortened: as §1
[28] = tested on: Peptostreptococcus anaerobius; assay: Antimicrobial activity against Peptostreptococcus anaerobius isolated from intra-abdominal infection and pelvic inflammatory disease patients after 48 hrs by agar dilution method; procedure, shortened: as §1
[29] = tested on: Anaerococcus prevotii; assay: Antimicrobial activity against Anaerococcus prevotii isolated from intra-abdominal infection and pelvic inflammatory disease patients after 48 hrs by agar dilution method; procedure, shortened: as §1
[30] = tested on: Anaerococcus tetradius; assay: Antimicrobial activity against Anaerococcus tetradius isolated from intra-abdominal infection and pelvic inflammatory disease patients after 48 hrs by agar dilution method; procedure, shortened: as §1
[31] = tested on: Peptoniphilus asaccharolyticus; assay: Antimicrobial activity against Peptoniphilus asaccharolyticus isolated from intra-abdominal infection and pelvic inflammatory disease patients after 48 hrs by agar dilution method; procedure, shortened: as §1
[32] = tested on: Clostridium perfringens; assay: Antimicrobial activity against Clostridium perfringens isolated from intra-abdominal infection and pelvic inflammatory disease patients after 48 hrs by agar dilution method
Procedure, shortened: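 CLSI agar dilution on brucella blood agar supplemented with laked sheep blood, hemin and vitamin K. Inoculum about 1 × 10^5 CFU/spot, applied by Steers replicator. Plates incubated 48 h at 35°C in an anaerobic glove box. MIC is the concentration giving marked growth reduction versus the anaerobic control plate. Standard QC strains included in each run.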

[33] = tested on: Clostridioides difficile; assay: Antimicrobial activity against Clostridium difficile isolated from intra-abdominal infection and pelvic inflammatory disease patients after 48 hrs by agar dilution method; procedure, shortened: as §1
[34] = tested on: [Clostridium] innocuum; assay: Antimicrobial activity against Clostridium innocuum isolated from intra-abdominal infection and pelvic inflammatory disease patients after 48 hrs by agar dilution method; procedure, shortened: as §1
[35] = tested on: Thomasclavelia ramosa; assay: Antimicrobial activity against Clostridium ramosum isolated from intra-abdominal infection and pelvic inflammatory disease patients after 48 hrs by agar dilution method; procedure, shortened: as §1
[36] = tested on: Paraclostridium bifermentans; assay: Antimicrobial activity against Clostridium bifermentans isolated from intra-abdominal infection and pelvic inflammatory disease patients after 48 hrs by agar dilution method; procedure, shortened: as §1
[37] = tested on: Enterocloster clostridioformis; assay: Antimicrobial activity against Clostridium clostridioforme isolated from intra-abdominal infection and pelvic inflammatory disease patients after 48 hrs by agar dilution method; procedure, shortened: as §1
[38] = tested on: Paeniclostridium sordellii; assay: Antimicrobial activity against Clostridium sordellii isolated from intra-abdominal infection and pelvic inflammatory disease patients after 48 hrs by agar dilution method; details: Paraclostridium sordellii; procedure, shortened: as §1
[39] = tested on: Clostridium paraputrificum; assay: Antimicrobial activity against Clostridium paraputrificum isolated from intra-abdominal infection and pelvic inflammatory disease patients after 48 hrs by agar dilution method; procedure, shortened: as §1
[40] = tested on: Clostridium cadaveris; assay: Antimicrobial activity against Clostridium cadaveris isolated from intra-abdominal infection and pelvic inflammatory disease patients after 48 hrs by agar dilution method; procedure, shortened: as §1

CCC[C@@H]1C[C@@H](C(=O)N[C@@H]([C@H]2O[C@H](SC)[C@H](O)[C@@H](O)[C@H]2O)[C@H](C)Cl)N(C)C1 [CLINDAMYCIN]
MIC50 [1]: 1 µg/mL (≈ 2.35 µM) | MIC90 [1]: 4 µg/mL (≈ 9.41 µM) | MIC50 [2]: 4 µg/mL (≈ 9.41 µM) | MIC90 [2]: 8 µg/mL (≈ 18.8 µM) | MIC [3]: 0.5 µg/mL (≈ 1.18 µM) | MIC [4]: 0.016 µg/mL (≈ 0.0376 µM) | MIC [5]: 0.25 µg/mL (≈ 0.588 µM) | MIC [6]: 0.125 µg/mL (≈ 0.294 µM) | MIC [7]: 8 µg/mL (≈ 18.8 µM) | MIC50 [8]: 2 µg/mL (≈ 4.71 µM) | MIC90 [8]: > 16 µg/mL | MIC50 [9]: 0.03 µg/mL (≈ 0.0706 µM) | MIC90 [9]: 0.5 µg/mL (≈ 1.18 µM) | MIC50 [10]: 4 µg/mL (≈ 9.41 µM) | MIC90 [10]: > 16 µg/mL | MIC50 [11]: 0.03 µg/mL (≈ 0.0706 µM) | MIC90 [11]: > 16 µg/mL | MIC50 [12]: ≤ 0.016 µg/mL | MIC90 [12]: 0.03 µg/mL (≈ 0.0706 µM) | MIC50 [13]: ≤ 0.016 µg/mL | MIC90 [13]: 0.03 µg/mL (≈ 0.0706 µM) | MIC50 [14]: ≤ 0.016 µg/mL | MIC90 [14]: ≤ 0.016 µg/mL | MIC50 [15]: 0.03 µg/mL (≈ 0.0706 µM) | MIC90 [15]: ≤ 0.016 µg/mL | MIC50 [16]: 0.03 µg/mL (≈ 0.0706 µM) | MIC90 [16]: 0.03 µg/mL (≈ 0.0706 µM) | MIC [17]: ≤ 0.016 µg/mL | MIC50 [17]: ≤ 0.016 µg/mL | MIC90 [17]: 0.03 µg/mL (≈ 0.0706 µM) | MIC [18]: ≤ 0.016 µg/mL | MIC50 [18]: ≤ 0.016 µg/mL | MIC90 [18]: 0.03 µg/mL (≈ 0.0706 µM) | MIC [19]: ≤ 0.016 µg/mL | MIC [20]: ≤ 0.016 µg/mL | MIC [21]: ≤ 0.016 µg/mL | MIC90 [22]: 0.125 µg/mL (≈ 0.294 µM) | MIC50 [23]: 0.06 µg/mL (≈ 0.141 µM) | MIC90 [23]: 0.25 µg/mL (≈ 0.588 µM) | MIC50 [24]: 4 µg/mL (≈ 9.41 µM) | MIC90 [24]: 16 µg/mL (≈ 37.6 µM) | MIC [25]: 0.06 µg/mL (≈ 0.141 µM) | MIC50 [25]: 0.06 µg/mL (≈ 0.141 µM) | MIC90 [25]: 0.25 µg/mL (≈ 0.588 µM) | MIC50 [26]: 2 µg/mL (≈ 4.71 µM) | MIC90 [26]: > 16 µg/mL | MIC50 [27]: 0.25 µg/mL (≈ 0.588 µM) | MIC90 [27]: 0.5 µg/mL (≈ 1.18 µM) | MIC [28]: 0.03 µg/mL (≈ 0.0706 µM) | MIC50 [28]: 0.03 µg/mL (≈ 0.0706 µM) | MIC90 [28]: 0.25 µg/mL (≈ 0.588 µM) | MIC [29]: 0.125 µg/mL (≈ 0.294 µM) | MIC [30]: 0.5 µg/mL (≈ 1.18 µM) | MIC50 [30]: 0.5 µg/mL (≈ 1.18 µM) | MIC50 [31]: 0.06 µg/mL (≈ 0.141 µM) | MIC90 [31]: > 16 µg/mL | MIC50 [32]: 1 µg/mL (≈ 2.35 µM) | MIC90 [32]: 2 µg/mL (≈ 4.71 µM) | MIC50 [33]: 8 µg/mL (≈ 18.8 µM) | MIC90 [33]: > 16 µg/mL | MIC50 [34]: 1 µg/mL (≈ 2.35 µM) | MIC50 [35]: 4 µg/mL (≈ 9.41 µM) | MIC [36]: 0.06 µg/mL (≈ 0.141 µM) | MIC [37]: 0.06 µg/mL (≈ 0.141 µM) | MIC [38]: 1 µg/mL (≈ 2.35 µM) | MIC [39]: 8 µg/mL (≈ 18.8 µM) | MIC [40]: 0.03 µg/mL (≈ 0.0706 µM)
